RGS4 inh: human RGS4 inhibition | P49798 | HEK293 M3R/RGS4 inducible, Fluo-4 calcium flux; hits give high values; triggered by carbachol at its EC20 | B-score at 10 µM | hit rate 0.45% among 310,000;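 active means B-score, a plate-corrected calcium signal, over three deviations above library mean, with baseline fluorescence within five deviations of library mean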;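 further: RGS4 expression induced by doxycycline in cells with stable M3 receptor; B-score is computed from the integrated fluorescence ratio over baseline after carbachol; higher B-score means a larger calcium signal and so more RGS4 inhibition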
Target sequence (P49798 whole entry, looked up): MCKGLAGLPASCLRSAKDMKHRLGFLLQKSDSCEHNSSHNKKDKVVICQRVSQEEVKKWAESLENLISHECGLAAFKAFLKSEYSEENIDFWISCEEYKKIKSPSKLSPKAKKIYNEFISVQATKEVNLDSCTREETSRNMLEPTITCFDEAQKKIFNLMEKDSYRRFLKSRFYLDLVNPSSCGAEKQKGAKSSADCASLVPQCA
RGS4 act: RGS4 potentiation or activation | AID 463111 | B-score at 10 µM | HEK293 M3R/inducible RGS4, carbachol calcium flux Fluo4; hits give low values | hit rate 0.92% among 310,000;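 active means B-score of the integrated calcium signal more than 4 SD below the library mean, with starting fluorescence not abnormally high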;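 further: negative B-score means reduced calcium response which marks RGS4 activation or potentiation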
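test system = HEK293 cells with stable M3R and inducible RGS4 | schedule = recording 10 s baseline at 1 Hz, 100 s post-agonist | technique = Fluo4-AM (2 µM) calcium-flux fluorescence, kinetic read | measure = Agonist-evoked peak-minus-minimum fluorescence over baseline, integrated ratio, B score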
MrgX1 PAM: allosterically activates human MrgX1 receptor signaling; B-score at 10 µM; AID 588675; hit rate 0.63% among 310,000; MrgX1-HEK293, Fluo-4 calcium flux, FDSS; hits give high values; Q96LB2;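 active means plate-corrected calcium response at least 3 library SD above typical, normal starting fluorescence, not activating the receptor alone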;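 further: compound read alongside a low EC10 to EC30 dose of BAM8-22 agonist; peak minus trough fluorescence over baseline measured at the second addition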
Target sequence (Q96LB2 whole entry, looked up): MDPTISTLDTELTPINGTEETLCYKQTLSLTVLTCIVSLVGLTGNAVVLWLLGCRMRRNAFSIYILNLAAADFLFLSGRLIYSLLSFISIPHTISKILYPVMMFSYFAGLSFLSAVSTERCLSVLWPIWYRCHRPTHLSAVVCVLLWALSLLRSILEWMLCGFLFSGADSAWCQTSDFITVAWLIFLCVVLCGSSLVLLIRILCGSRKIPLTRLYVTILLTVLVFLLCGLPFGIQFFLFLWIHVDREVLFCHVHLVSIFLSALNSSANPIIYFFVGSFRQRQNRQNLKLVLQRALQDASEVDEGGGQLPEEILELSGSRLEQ
MrgX1 antag: human MrgX1 receptor antagonism, primary screen; hit rate 1.3% among 310,000; MRGX1-HEK293 calcium flux, Fluo-4, BAM8-22 antagonism; hits give low values; Q96LB2; B-score at 10 µM; AID 588676;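 active means calcium-response B-score plate-corrected more than 3 library SD below zero, starting fluorescence within 5 deviations, no agonist response on first addition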;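 further: peak minus trough fluorescence over baseline after final BAM8-22 challenge near maximal dose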
MrgX1 agonist: activates human MrgX1 receptor signaling; hit rate 0.44% among 310,000; MrgX1-HEK293 cells, Fluo-4 calcium fluorescence, agonist mode; hits give high values; Q96LB2; AID 588627; B-score at 10 µM;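 active means calcium response B-score plate-corrected fluorescence ratio at least 3 library SD, with starting fluorescence B-score inside 5 SD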
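System – MrgX1-expressing HEK293 cells · Incubation – cells plated overnight, dye loaded 0.5 h 37 °C, 0.5 h room temperature · Technique – kinetic Fluo-4 NW fluorescence of intracellular calcium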
RGS4 inh valid: validation of RGS4 inhibitors; shares compounds with RGS4 inh; HEK293 M3R/RGS4, carbachol calcium Fluo-4 fluorescence; carbachol added at its EC20; 0 = buffer wells, 100 = carbachol control; hit rate 65% among 1,700; calcium response, % at 10 µM;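 active means duplicate-averaged calcium response above the buffer-only control mean plus 5 SD of those controls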;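 further: integrated fluorescence ratio F max minus min over baseline F0; higher response in RGS4-induced cells means RGS4 inhibition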
M3R Ca ctr: counter-screen for RGS4 inhibitors: effect in non-induced cells. shares compounds with RGS4 inh. HEK293 M3R non-induced, carbachol calcium Fluo-4; submaximal (EC20) carbachol stimulus; buffer wells 0%, carbachol control wells 100%. activity (percent), % at 10 µM. hit rate 20% among 1,900. AID 493000; call rule not given here;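 further: RGS4 induction absent so cells express M3R without RGS4; higher means more calcium signal and flags a non-specific hit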
M3R basal Ca ctr: signal in non-induced cells without carbachol, RGS4 inhibitor counter-screen; calcium response (agonist-mode artifact), % at 10 µM; hit rate 22% among 1,900; shares compounds with RGS4 inh; HEK293 M3R/RGS4 non-induced, Fluo-4 calcium, no carbachol; normalised: buffer wells 0%, carbachol wells 100%;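 active means duplicate-averaged calcium rise in uninduced cells above buffer wells' mean plus 5 SD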
* marks the source's active call; other numbers are inactive results; i = inactive; . = no result given. Only some compounds are listed: those with a hit (about 3.5% of all), similar ones and a draw of the others.

SMILES | RGS4 inh | RGS4 act | MrgX1 PAM | MrgX1 antag | MrgX1 agonist | RGS4 inh valid | M3R Ca ctr | M3R basal Ca ctr
CCN(C(=O)COC(=O)c1[nH]c(C)c(C(C)=O)c1C)C1CCS(=O)(=O)C1 (stereo not drawn) | i | i | i | i | i | . | . | .
Cc1cc(Br)ccc1NC(=S)NCCc1ccccc1 | i | i | i | i | i | . | . | .
CN1CCN(c2ccc(NC(=O)c3cc([N+](=O)[O-])ccc3N3CCOCC3)cc2)CC1 | i | i | i | i | i | . | . | .
COc1cc(C2C3=C(CCCC3=O)Nc3c2c(C)nn3-c2cccc(C)c2)cc(OC)c1O (stereo not drawn) | 6.3* | i | i | i | i | 14%* | 40%* | i
O=C(NCCCCNC(=O)c1ccccc1Br)c1ccccc1Br | i | i | i | i | i | . | . | .
CCOC(=O)c1ccc[n+](CC(=O)c2ccc(OC)cc2)c1 | i | i | i | i | i | . | . | .
CSc1nc(-c2ccc(Cl)cc2)nn1C(=O)c1ccco1 | 5.6* | i | i | i | i | i | i | i
O=C(c1nnsc1S(=O)c1ccc(Cl)cc1)N1CCOCC1 (stereo not drawn) | 7.1* | i | . | . | . | 31%* | i | 24%*
CCN(CC)Cc1c(C(=O)N/N=C/c2ccco2)nnn1-c1nonc1N | i | i | i | i | i | . | . | .
COC(=O)CSC1=C(C#N)C(=O)NC(c2ccccc2)S1 (stereo not drawn) | 5.1* | i | i | i | i | 47%* | i | 9.5%*
COc1cc(/C=C/C(=O)c2ccc([N+](=O)[O-])o2)ccc1O | 8.7* | i | i | i | i | 39%* | i | i
CCOc1ccc(C(NC(=O)CC)c2c(O)ccc3ccccc23)cc1 (stereo not drawn) | i | i | i | i | i | . | . | .
CC(=O)/C(=N/Nc1ccc([N+](=O)[O-])cc1)N1CCCc2ccccc21 | i | i | i | i | i | . | . | .
COCCCNC(=S)NNC(=S)Nc1ccc(OC)cc1 | i | i | i | i | i | . | . | .
Cc1ccc(NC(=O)CN(C)S(=O)(=O)c2cccc3nsnc23)cc1C | i | i | i | i | i | . | . | .
COc1ccc(/C=C(\C#N)c2nc3ccccc3[nH]2)cc1O | i | i | . | . | . | . | . | .
Cc1ccc(-n2nc3c(=O)n(CC(=O)NCc4ccccc4)nc(C)c3c2C)cc1 | i | i | i | i | i | i | i | i
O=C(CN(C(=O)CNS(=O)(=O)c1ccc(F)cc1)c1ccc(F)cc1)NCc1ccco1 | i | i | i | i | i | i | i | i
O=C(/C=C/c1ccc(Cl)cc1)c1ccc([N+](=O)[O-])o1 | 7.9* | i | i | i | i | 8.5%* | i | i
COc1ccc(CC(=O)Nc2cccc(-c3nnc(-c4ccco4)o3)c2)cc1 | i | i | i | i | i | . | . | .
CC(C)Cc1nc(SCc2cccnc2)c2c(=O)n(C)c(=O)n(C)c2n1 | i | i | i | i | i | . | . | .
COC(=O)C1SCC2C(=O)N(Cc3ccc(F)cc3)CC(=O)N21 (stereo not drawn) | i | i | i | i | i | . | . | .
NNCCc1ccccc1 | i | i | i | i | i | . | . | .
CCOc1c(Br)cc(/C=C2\N=C(C)OC2=O)cc1Br | 4.7* | i | i | i | i | 66%* | 37%* | i
O=C(CN1CCN(c2ccccn2)CC1)Nc1ccc2ccccc2c1 | i | i | i | i | i | . | . | .
SMILES | RGS4 inh | RGS4 act | MrgX1 PAM | MrgX1 antag | MrgX1 agonist | RGS4 inh valid | M3R Ca ctr | M3R basal Ca ctr
CS(=O)(=O)N(Cc1cccc(CN(C(C(=O)O)c2ccccc2)S(C)(=O)=O)c1)C(C(=O)O)c1ccccc1 (stereo not drawn) | i | i | i | i | i | . | . | .
CC(=O)Oc1ccc([C@@H]2COc3c(ccc4c3C=CC(C)(C)O4)C2)c(OC(C)=O)c1 | 6.1* | i | i | i | i | 17%* | i | i
O=C(O)c1ccc(/C=C2\COc3ccccc3C2=O)cc1 | 31* | i | i | i | i | 45%* | i | i
CC(Oc1ccc(Cl)cc1)C(=O)/C=C/N(C)C (stereo not drawn) | i | i | i | i | i | . | . | .
O=C(CN(Cc1ccc(Cl)c(Cl)c1)S(=O)(=O)c1ccccc1)N/N=C\c1ccc2c(c1)OCO2 | 6.7* | i | i | i | i | 18%* | i | i
O=C(/C=C/c1ccccc1)/C=C/c1ccccc1 | 6.3* | i | i | i | i | 27%* | 38%* | i
CCOC(=O)N1CCc2c(sc3c2c(=O)n(Cc2ccccc2)c(=O)n3Cc2cccc(C)c2)C1 | 6.8* | i | i | i | i | 32%* | 38%* | i
CC(C)OC(=O)CSc1nnc(-c2ccc(C(C)(C)C)cc2)n1N | i | i | i | i | i | . | . | .
COc1ccc(N(CC(=O)Nc2cc(Cl)ccc2C)S(=O)(=O)c2c(C)noc2C)cc1 | i | i | i | i | i | . | . | .
O=C(c1ccc2ccccc2c1)N1CCN(S(=O)(=O)/C=C/c2ccccc2)CC1 | i | i | i | i | i | . | . | .
O=C(CCS(=O)(=O)c1ccccc1)N1CCN(c2cccc(C(F)(F)F)c2)CC1 | i | i | i | i | i | . | . | .
CC1=CC(=O)C=C(C)C1=NOS(=O)(=O)c1ccccc1 | i | i | . | . | . | . | . | .
Cc1cccc(NC(=O)c2cccc(NC(=O)Cc3cccs3)c2)c1 | i | i | i | i | i | . | . | .
CC1(C)CC(=O)C(=Cc2cn(-c3ccccc3)nc2-c2ccccc2)C(=O)C1 | i | i | i | i | i | i | i | i
COC(=O)CSc1[nH]c2ccccc2c1[N+](=O)[O-] | 16* | i | i | i | i | 44%* | i | i
Cc1nnc(NC(=O)CSc2nc3[nH]ncc3c(=O)[nH]2)s1 | i | i | i | i | i | . | . | .
Cc1cc(=O)n(CC(=O)O)c2ccccc12 | i | i | i | i | i | . | . | .

Screens from PubChem.
